The test system of test [1] is Erythrocyte. In words: Binding affinity to 52 kDa erythrocyte membrane protein in neuraminidase treated human erythrocytes at 1 mg/mL after 1 hr relative to control. Type of test: cell-based.
Test [2] relates to Erythrocyte. Briefly: Displacement of [125I]MSP-4 20494 peptide from 52 kDa erythrocyte membrane protein in human erythrocytes at 30 uM. Type of test: cell-based. In short, it runs like this:
(§1)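 Competition used 125I-labeled MSP-4 peptide 20494 at 300 nM with 1 × 10^7 human RBC. Unlabeled competitor peptides were present at 3–30 µM. Incubation was 90 min at room temperature. Cells were washed three times with HBS and cell-bound radioactivity was counted on a gamma counter.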
Background: Loss of bound radioactivity is the signal in a displacement assay; it reports binding, not function.

The test system of test [3] is Plasmodium falciparum. Briefly: Inhibition of Plasmodium falciparum FCB2 merozoite invasion of human erythrocytes at 100 uM. In kind it is functional. On the set-up: scale not given: the % may be the effect or the level left. Put shortly:
(§2)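 Sorbitol-synchronized P. falciparum FCB-2 was grown to late schizonts and set at 0.5% parasitemia and 5% hematocrit in RPMI 1640 with 10% O+ plasma. Peptides were added at 100 or 200 µM, in triplicate. Plates were incubated 18 h at 37 °C under 5% O2/5% CO2/90% N2. RBC were stained with hydroethidine 15 µg/mL for 30 min, washed, and read by flow cytometry (FL2). Values are mean ± SD of three experiments.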

In test [4] the test system is Erythrocyte. Briefly: Binding affinity to 52 kDa erythrocyte membrane protein in chymotrypsin treated human erythrocytes at 1 mg/mL after 1 hr relative to control. Type of test: cell-based. In short, it runs like this:
(§3)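 Human RBC (1.5 × 10^7 cell/µL in HBS pH 7.2, 1 mL) were treated for 1 h at 37 °C with shaking. […] used neuraminidase at 150 µU/mL. […] used trypsin and chymotrypsin at 1 mg/mL final. Cells were spun and washed thrice with HBS, then tested in the 125I-peptide binding assay. Specific binding is given as % of untreated-RBC control.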

Test [5] relates to Plasmodium falciparum. Briefly: Inhibition of Plasmodium falciparum FCB2 merozoite invasion of human erythrocytes at 200 uM. In kind it is functional. In short, it runs like this: as §2
Test [6] in a line: Binding affinity to 52 kDa erythrocyte membrane protein in human erythrocytes. Type of test: cell-based. Put shortly: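 Saturation binding used RBC at 1.5 × 10^7 cell/µL with 125I-peptide at 0–1800 nM, with or without 200-fold excess unlabeled peptide, for 90 min. Free label was sampled from the supernatant. Cells were washed twice with HBS and bound counts were measured by gamma counting, in triplicate. Affinity constant and sites per cell came from saturation curves; Hill coefficient came from a Hill plot.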

The subject of test [7] is Erythrocyte. In words: Binding affinity to 52 kDa erythrocyte membrane protein in trypsin treated human erythrocytes at 1 mg/mL after 1 hr relative to control. Type of test: cell-based. Put shortly: as §3
Test [8] has as its system Plasmodium falciparum. Briefly: Inhibition of Plasmodium falciparum FCB2 merozoite invasion of human erythrocytes at 0.5 mg/mL. Type of test: functional. Put shortly:
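Sorbitol-synchronized FCB-2 cultures grown to late schizont stage at 0.5% parasitemia and 5% hematocrit in RPMI 1640 with 10% O-positive plasma. Agent added in triplicate, then incubated 18 h at 37 °C under 5% O2/5% CO2/90% N2. Erythrocytes stained with 15 µg/mL hydroethidine for 30 min at 37 °C. Invasion read by flow cytometry (FL2).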

Test [9] deals with Plasmodium falciparum. In words: Inhibition of Plasmodium falciparum FCB2 merozoite invasion of human erythrocytes at […]. Type of test: functional.
The test system of test [10] is Erythrocyte. Briefly: Displacement of [125I]MSP-4 20494 peptide from 52 kDa erythrocyte membrane protein in human erythrocytes. In kind it is cell-based. In short, it runs like this:
as §1

The source made the active and inactive calls. The rule behind the calls is not given here. Peptide text beside a SMILES is read from it.

The record followed here is ChEMBL document CHEMBL1138240, “Identifying merozoite surface protein 4 and merozoite surface protein 7 Plasmodium falciparum protein family members specifically binding to human erythrocytes suggests a new malarial parasite-redundant survival mechanism” (J Med Chem, 2007).

By inhibition is commonly meant the percentage by which the read-out fell short of the control. In general, Kd refers to a measure of binding affinity in units of concentration. Regarding `CC(C)C[C@H](NC(=O)[C@H](CCCCN)NC(=O)[C@H](Cc1ccc(O)cc1)NC(=O)CNC(=O)[C@H](CCC(=O)O)NC(=O)[C@H](CCCCN)NC(=O)[C@H](CS)NC(=O)[C@H](CCCCN)NC(=O)[C@H](CS)NC(=O)[C@H](CCCCN)NC(=O)[C@@H](NC(=O)[C@H](CCCNC(=N)N)NC(=O)[C@H](CCCNC(=N)N)NC(=O)[C@H](CC(N)=O)NC(=O)CNC(=O)[C@@H](NC(=O)[C@H](Cc1ccc(O)cc1)NC(=O)[C@@H](N)CCC(=O)O)C(C)C)C(C)C)C(=O)N[C@@H](CCC(=O)O)C(=O)NCC(=O)O` (H-EYVGNRRVKCKCKEGYKLEG-OH), the Activity in test [1] turned out to be 73%; in test [2], 50%; in [3] it was 16%; in [4], 133%; in test [7] it was 57%. The compound further gave an inhibition at 200 µM in test [5] of 20%. Further, in test [6], binding was put at a Kd of 470 nM.

Compound `CC(C)C[C@H](NC(=O)[C@H](CCCCN)NC(=O)[C@H](CC(=O)O)NC(=O)[C@H](CC(=O)O)NC(=O)CNC(=O)[C@H](CS)NC(=O)CN)C(=O)N[C@@H](CS)C(=O)N[C@@H](CCC(=O)O)C(=O)N[C@@H](Cc1ccc(O)cc1)C(=O)N[C@H](C(=O)NCC(=O)N[C@@H](CC(N)=O)C(=O)N[C@@H](CCCNC(=N)N)C(=O)N[C@@H](CCCNC(=N)N)C(=O)N[C@H](C(=O)N[C@@H](CCCCN)C(=O)N[C@@H](CS)C(=O)N[C@@H](CCCCN)C(=O)N[C@@H](CS)C(=O)N[C@@H](CCCCN)C(=O)O)C(C)C)C(C)C` (H-GCGDDKLCEYVGNRRVKCKCK-OH) registered an Activity in test [3] of 3%. This compound returned an inhibition at 200 µM in test [5] of 18%.

For `CCN(CC)CCCC(C)Nc1ccnc2cc(Cl)ccc12` (centres undefined) [CHLOROQUINE], the inhibition at 500 µg/mL in test [8] was 100%.

In test [9], `O=C(O)CN(CCOCCOCCN(CC(=O)O)CC(=O)O)CC(=O)O` [EGTAZIC ACID] returned an inhibition of 83%.

For the compound H-IKNKKLEKLKNIVSGDFVGNY-OH, the Activity in test [1] was 105%; in test [3], 22%; in test [4], 223%; in test [7], 174%. This compound came in with an inhibition at 200 µM in [5] of 68%. The same compound had a Kd in [6] of 550 nM.

As to H-KDKEYHEQFKNYIYGVYSYA-OH, the Activity in test [1] was found to be 73%; in [3], 7%; in [4] it was 34%; in test [7], 0%. In addition, at 200 µM the inhibition in test [5] was 24%.

Turning to H-KNVHVLINGNSIIDEIEKNEY-OH, in test [3], the Activity worked out at 10%. Besides, the inhibition at 200 µM in test [5] was 29%.

With H-KPEEEYKKFLEYSFNLLNTM-OH, the Activity was 100% in [1], 9% in test [3], 0% in test [4] and 10% in [7]. In addition, the inhibition at 200 µM in test [5] was 49%. Also, the Kd in [6] worked out at 450 nM.

As to H-KQNSHLSEKKIKPEEEYKKF-OH, the Activity in [1] turned out to be 57%; in test [3], 22%; in [4], 73%; in test [7], 88%. Further, the inhibition at 200 µM in test [5] is 83%.

In test [3], H-MRILGEEKPNVDGVSTSNTPY-OH registered an Activity of 9%. In test [5], this compound yielded an inhibition at 200 µM of 11%.

Take H-MWIVKFLIVVHFFIICTINFY-OH: the result in test [10] was inactive.

Consider H-NLGLFGKNVLSKVKAQSETDY-OH, for which the Activity was determined as 105% in [1], 9% in [3], 160% in test [4] and 0% in test [7]. This compound displayed an inhibition at 200 µM in test [5] of 59%. Binding in test [6] was characterised by a dissociation constant (Kd) of 600 nM.
